Data: ChEMBL document CHEMBL1133404, “Synthesis and biological activities of NB-506 analogues modified at the glucose group” (Bioorg Med Chem Lett, 2000)
pEC50, pIC50: −log10 of the molar value.

How the values were obtained:
[1] = target: Protein kinase C (PKC); assay: Inhibitory effect on protein kinase C using histone II-As as substrate; assay type: protein assay
[2] = tested on: P388; assay: The compound was tested for the cytotoxic activity against murine leukemia cells (P388); assay type: functional, cell-based; settings: Mus musculus
Outline: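 The murine leukemia P388 cell line was used. Cytotoxicity was read out by a colorimetric tetrazolium–formazan assay.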

[3] = target: DNA topoisomerase II (Homo sapiens, UniProt P11388+Q02880); assay: Tested for inhibitory effect on topoisomerase-2 mediated DNA cleavage using super coiled pBR322 plasmid DNA; assay type: functional
[4] = target: T1, DNA topoisomerase 1 (Homo sapiens, UniProt P11387); assay: Inhibitory effect on topoisomerase-1 mediated DNA cleavage using supercoiled pBR322 plasmid DNA; assay type: functional
T1 sequence (P11387 whole entry): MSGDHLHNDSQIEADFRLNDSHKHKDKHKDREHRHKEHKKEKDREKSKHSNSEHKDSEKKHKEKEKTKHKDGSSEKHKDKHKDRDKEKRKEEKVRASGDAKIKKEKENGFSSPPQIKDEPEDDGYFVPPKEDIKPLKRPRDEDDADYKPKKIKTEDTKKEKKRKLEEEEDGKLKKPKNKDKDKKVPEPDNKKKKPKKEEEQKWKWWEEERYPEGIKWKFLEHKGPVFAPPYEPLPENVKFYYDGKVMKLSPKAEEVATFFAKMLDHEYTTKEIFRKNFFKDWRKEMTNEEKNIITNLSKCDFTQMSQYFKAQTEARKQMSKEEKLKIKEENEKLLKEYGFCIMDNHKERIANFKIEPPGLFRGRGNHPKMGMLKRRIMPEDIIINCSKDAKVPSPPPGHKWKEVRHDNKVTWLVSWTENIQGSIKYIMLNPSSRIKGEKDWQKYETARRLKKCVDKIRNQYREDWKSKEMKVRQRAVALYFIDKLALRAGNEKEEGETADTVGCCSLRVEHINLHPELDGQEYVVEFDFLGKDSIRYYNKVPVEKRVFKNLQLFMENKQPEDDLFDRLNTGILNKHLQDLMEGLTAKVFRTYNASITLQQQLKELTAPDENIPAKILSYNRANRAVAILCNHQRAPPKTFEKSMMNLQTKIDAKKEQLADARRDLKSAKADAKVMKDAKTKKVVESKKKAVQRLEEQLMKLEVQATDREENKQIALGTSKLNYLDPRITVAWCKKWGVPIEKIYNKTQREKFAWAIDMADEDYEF

[5] = tested on: P388; assay: Compound was tested for the effect on the formation of protein-DNA complex in P388 cells investigated by the K+/SDS method; assay type: functional, Mus musculus
Outline: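 Formation of topoisomerase–DNA (protein–DNA) complexes was measured in murine leukemia P388 cells by K+/SDS precipitation. Activity was reported as EC200.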

[6] = tested on: MKN-45; assay: Tested for cytotoxic activity against human stomach cancer cells (MKN-45); assay type: functional, cell-based
Outline: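 The human stomach cancer MKN-45 cell line was used. Cytotoxicity was read out by a colorimetric tetrazolium–formazan assay and by sulforhodamine B dye staining.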

[7] = tested on: MKN-45; assay: Inhibitory activity against human stomach cancer cells MKN-45 in nude mice after intravenous dose
[8] = tested on: MKN-45; assay: Ratio of compound toxicity to that of anticancer activity against human stomach cancer cells MKN-45 in mice; assay type: functional
Outline: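 MKN-45 human stomach cancer cells were implanted subcutaneously in a side flank of nude mice. Dosing began once tumors reached 0.2 cm³ or larger and was given intravenously five times per week for 2 weeks. GID75 is the approximate dose giving 75% tumor growth inhibition. LD10 is the approximate 10% lethal dose on the same schedule. Safety margin is LD10/GID75.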

[9] = species on record: Mus sp.; assay: Tested for toxicity in mice; assay type: organism-based; settings: in vivo
Outline: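 Nude mice bearing subcutaneous MKN-45 human stomach cancer flank xenografts; dosing intravenous five times/week for 2 weeks, starting once tumors reached 0.2 cm³ or larger. Toxicity expressed as LD₁₀, the approximate dose lethal to 10% of animals on this schedule.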

SMILES | IC50 [1] [nM] | pIC50 [2] | EC50 [3] [nM] | pEC50 [4] | EC200 [5] [nM] | pIC50 [6] | GID75 [7] [mg m**-2] | Saftey margin [8] | LD10 [9] [mg m**-2]
O=C1c2c(c3c4ccc(O)cc4n([C@@H]4O[C@H](CO)[C@@H](O)[C@@H]4O)c3c3[nH]c4cc(O)ccc4c23)C(=O)N1NC(CO)CO | 120000 | 8.28 | > 50000 | 7.49 | 430 | 7.03 |  |  | 
O=C1c2c(c3c4ccc(O)cc4n([C@H]4O[C@H](CO)[C@H](O)[C@H]4O)c3c3[nH]c4cc(O)ccc4c23)C(=O)N1NC(CO)CO | > 200000 | 7.92 | > 50000 | 7.77 | 400 | 7.17 |  |  | 
C[C@H]1O[C@@H](n2c3cc(O)ccc3c3c4c(c5c6ccc(O)cc6[nH]c5c32)C(=O)N(NC(CO)CO)C4=O)[C@H](O)[C@@H](O)[C@@H]1O | 60000 | 8.52 | > 50000 | 6.85 | 6500 | 7.42 |  |  | 
O=C1c2c(c3c4ccc(O)cc4n([C@@H]4O[C@H](CO)[C@H](O)[C@H]4O)c3c3[nH]c4cc(O)ccc4c23)C(=O)N1NC(CO)CO | > 200000 | 9.02 | > 50000 | 7.77 | 60 | 8.22 | 300 | 1.4 | 420
O=C1c2c(c3c4ccc(O)cc4n([C@@H]4O[C@@H](C(O)CO)[C@@H](O)[C@H]4O)c3c3[nH]c4cc(O)ccc4c23)C(=O)N1NC(CO)CO (some centres not stated) | > 200000 | 7.85 | > 50000 | 7.70 | 1700 | 7.54 |  |  | 
O=C1c2c(c3c4ccc(O)cc4n([C@H]4O[C@H](CO)[C@@H](O)[C@H]4O)c3c3[nH]c4cc(O)ccc4c23)C(=O)N1NC(CO)CO | 21000 | 7.72 | > 50000 | 7.52 | 450 | 6.89 | 540 | 1.9 | 1000
O=C1c2c(c3c4ccc(O)cc4n([C@@H]4O[C@H](CO)[C@@H](O[C@H]5O[C@H](CO)[C@@H](O)[C@H](O)[C@H]5O)[C@H](O)[C@H]4O)c3c3[nH]c4cc(O)ccc4c23)C(=O)N1NC(CO)CO | > 200000 | 8.46 | > 50000 | < 5.52 | >10000 | 7.14 |  |  | 
O=C1c2c(c3c4ccc(O)cc4n([C@H]4C[C@H](O)[C@@H](CO)O4)c3c3[nH]c4cc(O)ccc4c23)C(=O)N1NC(CO)CO | 3000 | 8.36 | > 50000 | 7.60 | 170 | 7.35 |  |  | 
O=C1c2c(c3c4ccc(O)cc4n([C@@H]4OC[C@@H](O)[C@H]4O)c3c3[nH]c4cc(O)ccc4c23)C(=O)N1NC(CO)CO | 12000 | 8.62 |  | 7.40 |  | 7.43 |  |  | 
O=C1c2c(c3c4ccc(O)cc4n([C@@H]4C[C@@H](O)[C@H](O)[C@@H](CO)O4)c3c3[nH]c4cc(O)ccc4c23)C(=O)N1NC(CO)CO | 150000 | 7.80 | > 50000 | 6.89 | 1200 | 7.48 |  |  | 
O=C1c2c(c3c4ccc(O)cc4n([C@H]4O[C@H](CO)[C@@H](O)[C@@H](O)[C@H]4O)c3c3[nH]c4cc(O)ccc4c23)C(=O)N1NC(CO)CO | 72000 | 7.74 |  | 7.59 | 1600 | 7.70 |  |  | 
O=C1c2c(c3c4ccc(O)cc4n([C@H]4O[C@H](CO)[C@@H](O)[C@H](O)[C@@H]4O)c3c3[nH]c4cc(O)ccc4c23)C(=O)N1NC(CO)CO | 50000 | 7.82 | > 50000 | 7.10 | 930 | 7.64 |  |  | 
O=C1c2c(c3c4ccc(O)cc4n([C@@H]4O[C@H](CO)[C@H](O)[C@H](O)[C@H]4O)c3c3[nH]c4cc(O)ccc4c23)C(=O)N1NC(CO)CO | > 200000 | 8.15 |  | 6.85 | >10000 | 8.03 |  |  | 
O=C1c2c(c3c4ccc(O)cc4n([C@@H]4O[C@H](C(O)CO)[C@@H](O)[C@H]4O)c3c3[nH]c4cc(O)ccc4c23)C(=O)N1NC(CO)CO (some centres not stated) | > 200000 | 7.77 | > 50000 | 7.38 | 2000 | 7.15 | 260 | 1.4 | 370
O=C1c2c(c3c4ccc(O)cc4n([C@@H]4OC[C@@H](O)[C@H](O)[C@H]4O)c3c3[nH]c4cc(O)ccc4c23)C(=O)N1NC(CO)CO | > 200000 | 8.42 | > 50000 | 7.00 | 300 | 7.30 |  |  | 
O=C1c2c(c3c4ccc(O)cc4n([C@H]4C[C@@H](O)[C@H](O)[C@@H](CO)O4)c3c3[nH]c4cc(O)ccc4c23)C(=O)N1NC(CO)CO | 130000 | 8.25 | > 50000 | 6.62 | 3000 | 7.38 |  |  | 
O=C1c2c(c3c4ccc(O)cc4n([C@@H]4O[C@H](CO)[C@@H](O)[C@H](O)[C@@H]4O)c3c3[nH]c4cc(O)ccc4c23)C(=O)N1NC(CO)CO | 20000 | 7.44 | > 50000 | 6.64 | >10000 | 7.20 |  |  | 
O=C1c2c(c3c4ccc(O)cc4n([C@H]4O[C@H](CO)[C@@H](O)[C@@H]4O)c3c3[nH]c4cc(O)ccc4c23)C(=O)N1NC(CO)CO | > 200000 | 8.07 | > 50000 | 7.00 | 2600 | 7.37 |  |  | 
O=C1c2c(c3c4ccc(O)cc4n([C@H]4O[C@H](CO)[C@@H](O)[C@H](O)[C@H]4O)c3c3[nH]c4cc(O)ccc4c23)C(=O)N1NC(CO)CO | 23000 | 7.72 | > 50000 | 6.52 | 450 | 8.07 | 110 | 1.5 | 170
